Assay outcomes deposited in PubChem by several laboratories.
In the library only some 2.2% were active in any assay of this set; here they are far more common.
ASAP1 GAP inh: inhibitors of human ASAP1 ArfGAP activity, primary screen, biochemical, fluorescence polarization; Arf-GAP with SH3 domain, ANK repeat and PH domain-containing protein 1 (Homo sapiens), …; ASAP1-stimulated ARF1 GTP hydrolysis, GDP FP detection; inhibition, % at 16.5 µM; 0.19% of 360,000 active; in the data active means inhibition above about 25%;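 further: 0% = vehicle with enzyme and substrate and 100% = no enzyme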
Target sequence (Q9ULH1 325-724 limits assumed): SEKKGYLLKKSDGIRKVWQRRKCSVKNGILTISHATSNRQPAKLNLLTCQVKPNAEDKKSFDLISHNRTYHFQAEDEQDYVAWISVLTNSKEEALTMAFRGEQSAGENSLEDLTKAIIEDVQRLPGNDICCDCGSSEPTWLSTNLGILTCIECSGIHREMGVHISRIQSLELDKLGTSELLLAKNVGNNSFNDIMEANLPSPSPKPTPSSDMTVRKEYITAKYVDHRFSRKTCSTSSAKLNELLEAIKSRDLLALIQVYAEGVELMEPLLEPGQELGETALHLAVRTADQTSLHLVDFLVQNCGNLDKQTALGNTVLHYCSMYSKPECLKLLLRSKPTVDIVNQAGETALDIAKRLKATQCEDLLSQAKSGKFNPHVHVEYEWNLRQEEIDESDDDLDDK
rCAG binder: binders of r(CAG) RNA repeats, primary screen, biochemical, fluorescence | r(CAG) RNA repeat, TO-PRO-1 dye displacement fluorescence | 1.3% of 370,000 active | inhibition, % at 3 µM;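 active means inhibition above the plate cutoff, the mean of all test compounds on that plate plus 3 SD, cut at about 35% in these data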;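 further: 0% = DMSO alone and 100% = 100 µM mitoxantrone as full dye displacement; higher means more dye released from RNA so lower well fluorescence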
ARFGAP1 inhibitor: inhibitors of rat ARFGAP1 GAP activity, primary screen, biochemical, fluorescence polarization, GDP tracer; ADP-ribosylation factor GTPase-activating protein 1 (Rattus norvegicus), Q62848; Arfgap1-stimulated ARF1 GTP hydrolysis, GDP FP detection; inhibition, % at 16.5 µM; 0.26% of 360,000 active; AID 651572, 2012;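 active means inhibition above a per-plate limit, mean inhibition of low control wells plus 3 SD, cut at about 25% in these data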;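 further: 0% = DMSO wells with enzyme and 100% = wells lacking Arfgap1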
Target sequence (Q62848 1-136 limits assumed): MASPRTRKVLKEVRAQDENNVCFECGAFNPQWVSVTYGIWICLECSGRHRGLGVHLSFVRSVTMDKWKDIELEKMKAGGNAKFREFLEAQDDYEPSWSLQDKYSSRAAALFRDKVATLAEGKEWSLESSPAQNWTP
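Material: rat Arfgap1 catalytic domain, aa 1-136; also added: human ARF1(Δ1-17)-GTP substrate; compound dosing: one concentration, 16.5 µM, DMSO 1.26%; incubation: GTP hydrolysis reaction 2 h at 25 °C; measured by: Tracer-displacement fluorescence polarization with EDTA stop, 620/688 nm; evaluation: % inhibition from polarization; repeats: one replicate per compound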
NadD inh: inhibitors of S. aureus NadD, primary screen, biochemical, colorimetric, uHTS; Nicotinate-nucleotide adenylyltransferase NadD (Staphylococcus aureus N315); purified NadD enzyme, colorimetric absorbance read-out; inhibition, % at 20 µM; 0.78% of 360,000 active; AID 602399, 2012; in the data active means inhibition above about 26%
rCAG bind conf: small molecules binding CAG repeat RNA – biochemical, fluorescence, confirmation | AID 652065, 2013 | 70% of 4,300 active | r(CAG) RNA repeat, TO-PRO-1 dye displacement fluorescence | inhibition, % at 3 µM | shares compounds with rCAG binder;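 active means inhibition above a per-plate cutoff, the mean inhibition of sample wells plus 3 SD, cut at about 35% in these data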;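 further: loss of TO-PRO-1 fluorescence as compound displaces dye from 1x1 AA loop RNA; 0% = DMSO only wells and 100% = 100 µM mitoxantrone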
dCAG dye counter: displacement of TO-PRO-1 from CAG DNA duplex, counter-screen for rCAG RNA repeat binder project, biochemical, fluorescence, TO-PRO-1 dye, d(CAG) DNA oligo; shares compounds with rCAG binder; d(CAG) DNA oligo TO-PRO-1 dye displacement; inhibition, % at 3 µM; 94% of 4,300 active;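 active means inhibition above its plate's cutoff, the mean test-well inhibition plus 3 SD, cut at about 4.8% in these data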;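 further: 0% = DNA dye mix with DMSO and 100% = 100 µM mitoxantrone; hits displace the dye from DNA and so lower well fluorescence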
DNA CAG DR: inhibitors of DNA CAG/GTC TO-PRO-1 complex, dose response, counter-screen for rCAG RNA repeat binder project, biochemical, fluorescence, TO-PRO-1 dye | shares compounds with rCAG binder | DNA CAG/GTC duplex TO-PRO-1 dye displacement fluorescence | IC50, µM | 20% of 250 active; in the data active means IC50 below about 10 µM
* hit, by the source's call; i = inactive; x = no result shown; ! = a repeat was not active.

SMILES	ASAP1 GAP inh	rCAG binder	ARFGAP1 inhibitor	NadD inh	rCAG bind conf	dCAG dye counter	others
COc1ccc(C(C)=O)cc1COC(=O)CCNS(=O)(=O)c1ccc(C(C)=O)cc1	-3	0	2	-1	x	x
COc1ccc(O)c(C(=O)c2cnc3nc4ccccc4n3c2)c1	2	40*	2	13	17	6.5*
CC[C@]12c3[nH]c4cc(-c5ccco5)ccc4c3CCN1C(=O)[C@@H](CC(=O)NCC13CC4CC(CC(C4)C1)C3)C[C@@H]2C(=O)N1CCN(C(=O)C2CC2)CC1	2	10	10	25	x	x
Cc1ccccc1CN1CCCCC(NC(=O)Cc2cccs2)C1=O (stereo not drawn)	x	4	x	x	x	x
COc1ccccc1-c1cnc(C(O)c2cc(C)ccc2C)[nH]1 (stereo not drawn)	-1	1	4	-7	x	x
O=C(CN1C(=O)NC2(CCCCCC2)C1=O)Nc1ccc(OC(F)(F)F)cc1	16	0	3	-1	x	x
Cc1ccc(CNC(=O)c2ccc3c(=O)[nH]c4c(C(=O)NCC5CCCO5)sc(=S)n4c3c2)cc1 (stereo not drawn)	10	61*	4	21	92*	74*
O=C(CN1c2ccccc2Sc2ccccc21)NNC(=S)Nc1ccc(Cl)cc1	0	62*	21	14	65*	31*	DNA CAG DR=i
COc1ccc(-c2cc(C(=O)NC(Cc3cc4ccccc4[nH]3)C(=O)O)c(C)o2)cc1OC (stereo not drawn)	-7	49*	14	1	50*	15*
COc1ccc(CCNC(=O)c2cc3ccccn3n2)cc1	x	-1	x	x	x	x
Cc1cc(C)cc(N(CCC#N)C(=O)COC(=O)C2CCN(c3ccc(C(F)(F)F)cn3)CC2)c1	-10	-3	-12	8	x	x
CCSc1nnc(NC(=O)c2nc(S(=O)(=O)Cc3ccc(F)cc3)ncc2Cl)s1	7	36*	-1	2	29	5.8*
CCCn1c(C(C)NC(=O)c2ccccc2)nc2ccccc21 (stereo not drawn)	0	-4	3	-5	x	x
CC1CCCN(c2nc3ccccc3nc2C(C#N)S(=O)(=O)c2cccs2)C1 (stereo not drawn)	-1	20	13	1	x	x
C=CCSC1=N/C(=C\C=C\c2ccco2)C(=O)S1	6	58*	-4	6	45*	21*	DNA CAG DR=i
CCCCOc1ccc(S(=O)(=O)NC(=O)C2(C)CCN2C(=O)CCc2ccccc2)cc1 (stereo not drawn)	-2	39*	-7	-2	32	7.2*
OC(CNCC1CCCO1)Cn1c2ccc(Cl)cc2c2cc(Cl)ccc21 (stereo not drawn)	-4	6	5	7	x	x
C[C@@H]1COc2cc(Br)ccc2S(=O)(=O)N1Cc1cn(CC2CCCCC2)nn1	x	3	x	x	x	x
O=[N+]([O-])c1ccc2nc(NS(=O)(=O)c3ccc(F)cc3)sc2c1	16	43*	0	-3	28	4
Cc1ccc(S(=O)(=O)N2C(c3ccc(Cl)c(Cl)c3)CC=C(C(=O)O)C2c2ccc(Cl)cc2)cc1 (stereo not drawn)	-1	82*	-20	x	83*	52*
CCc1nnc(NS(=O)(=O)c2ccc(NC(=O)c3ccccc3O)cc2)s1	-4	14	-16	-2	x	x
NNC(=O)CSc1c(-c2ccccc2)c2cc(Cl)ccc2[nH]c1=O	-1	16	-11	9	x	x
CCc1nc2c(OCc3ccc(F)c(F)c3)cccn2c1N(C)C(=O)C1CC1	10	2	-5	-5	x	x
COC(=O)c1cccc(N2C(=O)C[C@](Sc3ccc(OC)cc3)(C(=O)N3CCOCC3)[C@H]2c2ccc(OC)cc2)c1	x	8	x	x	x	x
COc1ccc(-c2csc(Nc3ccc(S(=O)(=O)Nc4cc(C)on4)cc3)n2)cc1	-5	73*	-3	9	72*	36*
SMILES	ASAP1 GAP inh	rCAG binder	ARFGAP1 inhibitor	NadD inh	rCAG bind conf	dCAG dye counter	others
COc1cccc(-n2c(SCc3cc(=O)oc4cc(O)c(O)cc34)nc3ccccc3c2=O)c1	-1	65*	-1	65*	70*	33*
CCOc1ccc(-n2c(=S)sc3c(=O)[nH]c(SCC(=O)C(C)(C)C)nc32)cc1	-5	37*	8	14	66*	30*
O=C(N[C@@H](Cc1ccccc1)C(=O)N1CCC2CCN(S(=O)(=O)c3ccccc3)CC21)[C@@H]1CCCN1 (stereo partly drawn)	x	2	x	x	x	x
FC(F)(F)c1cc(CCN2C(=S)NC[C@@H]2Cc2ccccc2)cc(C(F)(F)F)c1	-6	-1	15	3	x	x
C#CC1(O)CCC2C3CCc4cc(O)cc(C)c4C3CCC21C (stereo not drawn)	10	3	0	-5	x	x
CCC(C(=O)Nc1c(C)cccc1C)n1c(-c2ccc(-c3ccccc3)cc2)nc2ccccc21 (stereo not drawn)	2	12	-10	x	x	x
CC(=O)Nc1ccc(S(=O)(=O)Nc2nc3ccccc3nc2Nc2ccc(N)cc2)cc1	9	42*	2	11	32	11*
O=C(O)c1ccc(N/N=C/c2ccc(-c3cc(Cl)ccc3Cl)o2)cc1	5	45*	5	11	51*	18*
C[C@@H](c1ccccc1)N1C[C@H](COCc2ccccc2)Oc2cc(N3CC[C@H](N(C)C)C3)ccc2S1(=O)=O	1	1	-14	6	x	x
Cc1ccc(N(CC2CO2)S(=O)(=O)c2ccc(C)cc2)cc1 (stereo not drawn)	-13	-5	2	-4	x	x
COC(=O)C[C@H]1CC[C@@H]2[C@H](COc3ccc(NC(=O)c4cnccn4)cc3C(=O)N2C)O1	x	1	x	x	x	x
CC(NC(=O)COC(=O)c1cc(NS(=O)(=O)c2ccc(Cl)c([N+](=O)[O-])c2)ccc1O)C1CC2CCC1C2 (stereo not drawn)	-3	44*	1	25	58*	22*
COC(=O)c1sc(N2C(=O)C(O)=C(C(=O)c3ccc(C)o3)C2c2cc(OC)ccc2OC)nc1C (stereo not drawn)	-8	44*	9	13	60*	18*
CCOC(=O)C1=C(C)N=c2s/c(=C/c3cccc([N+](=O)[O-])c3O)c(=O)n2C1c1ccccc1 (stereo not drawn)	9	33	7	23	x	x
O=C(NNC(=O)C1CC1)c1cc(Br)c(Br)s1	13	36*	13	2	37*	13*
Cc1cc(SCC(=O)c2ccc(O)c(O)c2)nc2ccccc12	3	35*	10	3	54*	23*
O[C@@H]1[C@@H](O)[C@H](n2c3ccc(Cl)cc3c3ccc4c5cc(Cl)ccc5[nH]c4c32)OC[C@H]1O	x	51*	x	x	43*	27*
O=C(O)c1[nH]c2ccc(Br)cc2c1CCN1C(=O)c2cccc([N+](=O)[O-])c2C1=O	-5	64*	0	0	42*	13*
